Type: in vivo, Sprague–Dawley rats
In short: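 Male Sprague–Dawley rats (210–240 g) were fed a control diet or control diet plus 2.5, 5 or 10% test fiber for 2 wk, then dosed orally with test material at 200 or 2,000 mg/kg (n = 5 per group). Tail-vein blood was drawn at 0–24 h. Plasma was spun at 4,000 × g and deproteinized with acetonitrile. LC-MS/MS used MRM with an amlodipine internal standard. Cmax and Tmax were read from the profiles.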

[1] = 10% NUTRIOSE in the diet, ginseng extract-treated rats

CC(C)=CCC[C@](C)(O[C@@H]1O[C@H](CO)[C@@H](O)[C@H](O)[C@H]1O)[C@H]1CC[C@]2(C)[C@@H]1[C@H](O)C[C@@H]1[C@@]3(C)CC[C@H](O[C@@H]4O[C@H](CO)[C@@H](O)[C@H](O)[C@H]4O[C@@H]4O[C@H](CO)[C@@H](O)[C@H](O)[C@H]4O)C(C)(C)[C@@H]3CC[C@]12C [ginsenoside Rd]
fold increase of AUC of ginsenoside Rd by NUTRIOSE [1]: 1.34 fold
fold increase of Cmax of ginsenoside Rd by NUTRIOSE [1]: 1.34 fold
time after administration at which ginsenoside Rd was detected in blood (ginsenoside Rb1-treated rats): 8 h
AUC of ginsenoside Rd, fold higher in ginseng extract-treated than in ginsenoside Rb1-treated rats (same oral dosage of ginsenoside Rb1 and ginseng extract): 13.5 fold

— article PMC4213839 (Journal of Ginseng Research, 2014)
